These results are taken from ChEMBL document CHEMBL1142894, “Preparation of 5-aryl-3-alkylthio-l,2,4-triazoles and corresponding sulfones with antiinflammatory-analgesic activity” (Bioorg Med Chem, 2007).

What all share (type): functional
Experiment [1] has as its system Mus musculus. The experiment can be described thus: Antiinflammatory activity against carrageenan-induced paw edema in Swiss albino mouse assessed as swelling thickness at 10 mg/kg, po after 270 mins. The essentials: (§1)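 Oral dosing in 0.5% CMC; vehicle to controls. Then carrageenan (0.5 mg/25 ll, freshly suspended in 154 mM saline) injected into the right hind paw subplantar tissue; saline into the left paw. Right-left footpad thickness difference measured by dial gauge calliper every 90 min over 6 h. Inhibition % is relative to vehicle control. n = 6; mean ± SEM.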

In experiment [2] the test system is Mus musculus. Briefly: Inhibition of carrageenan-induced paw edema in Swiss albino mouse at 100 mg/kg, po after 90 mins relative to control. The settings on record: 1.5 h. The essentials:
as §1

The test system of experiment [3] is Mus musculus. The experiment can be described thus: Antiinflammatory activity against carrageenan-induced paw edema in Swiss albino mouse assessed as swelling thickness at 100 mg/kg, po after 90 mins. The procedure, abridged: as §1
Experiment [4] deals with Mus musculus. Briefly: Inhibition of carrageenan-induced paw edema in Swiss albino mouse at 10 mg/kg, po after 360 mins relative to control. To be noted: 6 h. The procedure, abridged:
as §1

Experiment [5] deals with Mus musculus. Briefly: Inhibition of carrageenan-induced paw edema in Swiss albino mouse at 100 mg/kg, po after 180 mins relative to control. The settings on record: 3 h. The procedure, abridged:
as §1

Experiment [6] concerns Mus musculus. Briefly: Inhibition of carrageenan-induced paw edema in Swiss albino mouse at 100 mg/kg, po after 360 mins relative to control. The settings on record: 6 h. The essentials:
as §1

Experiment [7] has as its system Mus musculus. The experiment can be described thus: Antiinflammatory activity against carrageenan-induced paw edema in Swiss albino mouse assessed as swelling thickness at 100 mg/kg, po after 180 mins. The procedure, abridged:
as §1

The subject of experiment [8] is Mus musculus. The experiment can be described thus: Antiinflammatory activity against carrageenan-induced paw edema in Swiss albino mouse assessed as swelling thickness at 100 mg/kg, po after 270 mins. The procedure, abridged: as §1
Experiment [9] concerns Mus musculus. Briefly: Inhibition of carrageenan-induced paw edema in Swiss albino mouse at 10 mg/kg, po after 270 mins relative to control. The settings on record: 4.5 h. The essentials: as §1
Experiment [10] has as its system Mus musculus. The experiment can be described thus: Inhibition of carrageenan-induced paw edema in Swiss albino mouse at 10 mg/kg, po after 90 mins relative to control. The settings on record: 1.5 h. The essentials: as §1
The subject of experiment [11] is Mus musculus. The experiment can be described thus: Inhibition of carrageenan-induced paw edema in Swiss albino mouse at 10 mg/kg, po after 180 mins relative to control. The settings on record: 3 h. The procedure, abridged: as §1
Experiment [12] deals with Mus musculus. Briefly: Antiinflammatory activity against carrageenan-induced paw edema in Swiss albino mouse assessed as swelling thickness at 10 mg/kg, po after 360 mins. The procedure, abridged: as §1
Experiment [13] has as its system Mus musculus. The experiment can be described thus: Antiinflammatory activity against carrageenan-induced paw edema in Swiss albino mouse assessed as swelling thickness at 100 mg/kg, po after 360 mins. The essentials: as §1
Experiment [14] deals with Mus musculus. Briefly: Antiinflammatory activity against carrageenan-induced paw edema in Swiss albino mouse assessed as swelling thickness at 10 mg/kg, po after 180 mins. The essentials:
as §1

Experiment [15] has as its system Mus musculus. The experiment can be described thus: Inhibition of carrageenan-induced paw edema in Swiss albino mouse at 100 mg/kg, po after 270 mins relative to control. To be noted: 4.5 h. The procedure, abridged:
as §1

Experiment [16] deals with Mus musculus. Briefly: Antiinflammatory activity against carrageenan-induced paw edema in Swiss albino mouse assessed as swelling thickness at 10 mg/kg, po after 90 mins. The essentials:
as §1

Regarding `COc1ccc2c(c1)c(CC(=O)O)c(C)n2C(=O)c1ccc(Cl)cc1` [INDOMETHACIN], the Activity in the experiment on Mus musculus [1] was 37.5 10^-2mm; with Mus musculus [3], 31.9 10^-2mm; with Mus musculus [7], 34.8 10^-2mm; in the experiment on Mus musculus [8], 36.5 10^-2mm; in the experiment on Mus musculus [12], 40.2 10^-2mm; with Mus musculus [13] it was 39.7 10^-2mm. Moreover, the Activity is reported as 39.1 10^-2mm in the experiment with Mus musculus [14] and 34.5 10^-2mm in the experiment on Mus musculus [16]. Besides, the inhibition in vivo at 100 mg/kg is 28.8% in the experiment with Mus musculus [2], 32.4% with Mus musculus [5], 42.3% in the experiment with Mus musculus [6] and 37.9% with Mus musculus [15]. Further, the inhibition in vivo at 10 mg/kg worked out at 44.2% with Mus musculus [4], 42.1% in the experiment on Mus musculus [9], 35.2% in the experiment on Mus musculus [10] and 34.2% with Mus musculus [11].
